In ChEMBL document CHEMBL1138683 (J Med Chem, 2004):

Columns and labels:
Rattus norvegicus [1] = experiment: Anticonvulsant activity after oral administration of 80 mg/kg dose after 2 hr in rats; + means 25% of the animal is protected; format: functional, organism-based; design: dose 80 mg/kg
In short: (§1)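 Maximal electroshock test in rats after oral dosing in 0.5% methylcellulose (0.04 mL per 10 g body weight). Protection read at 15 min, 30 min, 1 h, 2 h and 4 h after dosing. Graded as the percentage of animals protected, in steps of 25%.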

Mus musculus [2] = experiment: Anti convulsant activity administered intra peritoneally to mouse at maximal electroshock test at 0.5 hr after the drug administered with dose of 300 mg/kg; 1/1= No of animals protected /No of animals tested; format: functional
Rattus norvegicus [3] = experiment: Anticonvulsant activity after oral administration of 80 mg/kg dose after 15 min in rats; + means 25% of the animal protected; format: functional, organism-based; design: dose 80 mg/kg; in short: as §1
Mus musculus [4] = experiment: Anti convulsant activity administered intra peritoneally to mouse for subcutaneous metrazol test at 4 hr after the drug administered with dose of 100 mg/kg; 0/1= No of animals protected /No of animals tested; format: functional
[5] = Anti convulsant activity administered intra peritoneally to mouse for subcutaneous metrazol test at 4 hr with dose of 300 mg/kg; 3/4= No of animals protected /No of animals tested; format: ADME, organism-based; design: dose 300 mg/kg
Mus musculus [6] = experiment: Anti convulsant activity administered intra peritoneally to mouse at maximal electroshock test at 4 hr after the drug administered with dose of 100 mg/kg; 0/3= No of animals protected /No of animals tested; format: functional
Mus musculus [7] = experiment: Anti convulsant activity administered intra peritoneally to mouse for subcutaneous metrazol test at 4 hr with dose of 300 mg/kg; 0/1= No of animals protected /No of animals tested; format: functional
[8] = (§2) Anti convulsant activity administered intra peritoneally to mouse for toxicity at 4 hr with dose of 30 mg/kg; 0/2= No of animals exhibiting toxicity /No of animals tested; format: organism-based; design: dose 30 mg/kg; settings: in vivo, ip
Rattus norvegicus [9] = experiment: Anticonvulsant activity after oral administration of 80 mg/kg dose after 1 hr in rats;+means 25% animals protected; format: functional, organism-based; design: dose 80 mg/kg; in short: as §1
Mus musculus [10] = experiment: Anti convulsant activity administered intra peritoneally to mouse at maximal electroshock test at 0.5 h after the drug administered with dose of 100 mg/kg; 1/3= No of animals protected /No of animals tested; format: functional
Mus musculus [11] = experiment: Anti convulsant activity administered intra peritoneally to mouse at maximal electroshock test at 4 hr after the drug administered with dose of 30 mg/kg; 0/1= No of animals protected /No of animals tested; format: functional
Mus musculus [12] = experiment: Anti convulsant activity administered intra peritoneally to mouse for subcutaneous metrazol test at 0.5 h with dose of 300 mg/kg; 0/1= No of animals protected /No of animals tested; format: functional
[13] = Anti convulsant activity administered intra peritoneally to mouse for toxicity at 0.5 hr with dose of 30 mg/kg; 0/4= No of animals exhibiting toxicity /No of animals tested; format: organism-based; design: dose 30 mg/kg; settings: in vivo, ip
Mus musculus [14] = experiment: Anti convulsant activity administered intra peritoneally to mouse at maximal electroshock test at 0.5 h after the drug administered with dose of 30 mg/kg; 0/1= No of animals protected /No of animals tested; format: functional
Rattus norvegicus [15] = experiment: Anticonvulsant activity after oral administration of 80 mg/kg dose after 4 hr in rats;+ means 25% of the animals protected; format: functional, organism-based; design: dose 80 mg/kg; in short: as §1
Mus musculus [16] = experiment: Anti convulsant activity administered intra peritoneally to mouse for subcutaneous metrazol test at 0.5 hr with dose of 100 mg/kg; 0/1= No of animals protected /No of animals tested; format: functional
[17] = Anti convulsant activity administered intra peritoneally to mouse for toxicity at 4 hr with dose of 100 mg/kg; 0/4= No of animals exhibiting toxicity /No of animals tested; format: organism-based; design: dose 100 mg/kg; settings: in vivo, ip
Mus musculus [18] = experiment: Anti convulsant activity administered intra peritoneally to mouse for subcutaneous metrazol test at 4 hr after the drug administered with dose of 30 mg/kg; 0/1= No of animals protected /No of animals tested; format: functional; settings: route intraperitoneal
Mus musculus [19] = experiment: Anti convulsant activity administered intra peritoneally to mouse at maximal electroshock test at 4 hr after the drug administered with dose of 300 mg/kg; 1/1= No of animals protected /No of animals tested; format: functional
[20] = Anti convulsant activity administered intra peritoneally to mouse for toxicity at 0.5 hr with dose of 100 mg/kg; 1/8= No of animals exhibiting toxicity /No of animals tested; format: organism-based; design: dose 100 mg/kg; settings: in vivo, ip
Mus musculus [21] = experiment: Anti convulsant activity administered intra peritoneally to mouse for subcutaneous metrazol test at 0.5 hr with dose of 30 mg/kg; 0/1= No of animals protected /No of animals tested; format: functional
[22] = Anti convulsant activity administered intra peritoneally to mouse for toxicity at 4 hr with dose of 300 mg/kg; 0/2= No of animals exhibiting toxicity /No of animals tested; format: organism-based; design: dose 300 mg/kg; settings: in vivo, ip
Mus musculus [23] = experiment: Anti convulsant activity administered intra peritoneally to mouse at maximal electroshock test at 4 hr after the drug administered with dose of 300 mg/kg; 0/1= No of animals protected /No of animals tested; format: functional
Mus musculus [24] = experiment: Anti convulsant activity administered intra peritoneally to mouse at maximal electroshock test at 0.5 h after the drug administered with dose of 300 mg/kg; 0/1= No of animals protected /No of animals tested; format: functional
[25] = Anti convulsant activity administered intra peritoneally to mouse for toxicity at 0.5 hr with dose of 100 mg/kg; 0/8= No of animals exhibiting toxicity /No of animals tested; format: organism-based; design: dose 100 mg/kg; settings: in vivo, ip
Rattus norvegicus [26] = experiment: Anticonvulsant activity after oral administration of 50 mg/kg dose after 30 min in rats; + means 25% of the animals protected; format: functional, organism-based; design: dose 50 mg/kg
In short: (§3)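 Rats dosed orally with compound dissolved or suspended in 0.5% methylcellulose (0.04 mL per 10 g body weight). Anticonvulsant protection (MES or scMet) and toxicity scored at 15 min, 30 min, 1 h, 2 h and 4 h after dosing. Graded in steps of 25% of animals protected or showing toxicity.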

Mus musculus [27] = experiment: as §2; format: functional
[28] = Anti convulsant activity administered intra peritoneally to mouse for toxicity at 0.5 hr with dose of 300 mg/kg; 0/4= No of animals exhibiting toxicity /No of animals tested; format: organism-based; design: dose 300 mg/kg; settings: in vivo, ip
Rattus norvegicus [29] = experiment: Anticonvulsant activity after oral administration of 100 mg/kg dose after 4 hr in rats; +means 25% of the animals protected; format: functional, organism-based; design: dose 100 mg/kg
In short: (§4)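 Oral dosing of rats at a single dose, compound dissolved or suspended in 0.5% methylcellulose. Protection in the MES or scMet test checked 15 min, 30 min, 1 h, 2 h and 4 h after dosing. Scored as 25/50/75/100% of animals protected (+ to ++++), – for none.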

Rattus norvegicus [30] = experiment: Anticonvulsant activity after oral administration of 100 mg/kg dose after 2 hr in rats; + means 25% of the animals protected; format: functional, organism-based; design: dose 100 mg/kg; in short: as §4
Rattus norvegicus [31] = experiment: Anticonvulsant activity after oral administration of 100 mg/kg dose after 2 hr in rats;++ means 50% of the animals protected; format: functional, organism-based; design: dose 100 mg/kg; in short: as §4
Rattus norvegicus [32] = experiment: Anticonvulsant activity after oral administration of 100 mg/kg dose after 1 hr in rats; + means 25% of the animals protected; format: functional, organism-based; design: dose 100 mg/kg; in short: as §4
Rattus norvegicus [33] = experiment: Anticonvulsant activity after oral administration of 100 mg/kg dose after 30 min in rats; +++ means 75% of the animals protected; format: functional, organism-based; design: dose 100 mg/kg; in short: as §4
[34] = Anti convulsant activity administered intra peritoneally to mouse for toxicity at 0.5 hr with dose of 300 mg/kg; 4/4= No of animals exhibiting toxicity /No of animals tested; format: organism-based; design: dose 300 mg/kg; settings: in vivo, ip
Rattus norvegicus [35] = experiment: Anticonvulsant activity after oral administration of 100 mg/kg dose after 4 hr in rats;+ means 25% of the animals protected; format: functional, organism-based; design: dose 100 mg/kg; in short: as §4
Mus musculus [36] = experiment: Anti convulsant activity administered intra peritoneally to mouse at maximal electroshock test at 0.5 hr after the drug administered with dose of 100 mg/kg; 0/3= No of animals protected /No of animals tested; format: functional
Mus musculus [37] = experiment: Anticonvulsant activity administered intraperitoneally to mouse for toxicity at 4 hr with dose of 30 mg/kg; format: functional; settings: route intraperitoneal
In short: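 Mice given compound i.p. at 30, 100 or 300 mg/kg, dissolved or suspended in 0.5% methylcellulose. Toxicity scored 0.5 h and 4 h after dosing, recorded as number of animals showing toxicity per number tested.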

Rattus norvegicus [38] = experiment: Anticonvulsant activity after oral administration of 100 mg/kg dose after 1 hr in rats;+ means 25% of the animals protected; format: functional, organism-based; design: dose 100 mg/kg; in short: as §4
Rattus norvegicus [39] = experiment: Anticonvulsant activity after oral administration of 100 mg/kg dose after 30 min in rats; +means 25% of the animals protected; format: functional, organism-based; design: dose 100 mg/kg; in short: as §4
Rattus norvegicus [40] = experiment: Anticonvulsant activity after oral administration of 50 mg/kg dose after 15 min in rats; +++ means 75% of the animals protected; format: functional, organism-based; design: dose 50 mg/kg; in short: as §4
Mus musculus [41] = experiment: Anti convulsant activity administered intra peritoneally to mouse for subcutaneous metrazol test at 0.5 hr with dose of 300 mg/kg; 1/1= No of animals protected /No of animals tested; format: functional
Rattus norvegicus [42] = experiment: Anticonvulsant activity after oral administration of 30 mg/kg dose after 30 min in rats; -means No protection; format: functional, organism-based; design: dose 30 mg/kg; in short: as §4
Rattus norvegicus [43] = experiment: Anticonvulsant activity after oral administration of 50 mg/kg dose after 30 min in rats; ++ means 50% of animals protected; format: functional, organism-based; design: dose 50 mg/kg; in short: as §3

Row | Compound | Activity (Mus musculus [2]) | Activity (Mus musculus [4]) | Activity (Mus musculus [6]) | Activity (Mus musculus [7]) | Toxicity [8] | Activity (Mus musculus [11]) | Activity (Mus musculus [12]) | Toxicity [13] | Activity (Mus musculus [14]) | Activity (Mus musculus [16]) | Toxicity [17] | Activity (Mus musculus [18]) | Toxicity [20] | Activity (Mus musculus [21]) | Toxicity [22] | Activity (Mus musculus [23]) | Activity (Mus musculus [24]) | Toxicity [25] | Toxicity [34] | Activity (Mus musculus [36]) | also measured
1 | CNC(=O)N(C)C(=O)C1C(C)(C)C1(C)C | 1 | 0 | 0 | 0 | 0 | 0 | 0 | 0 | 0 | 0 | 0 | 0 | 1 | 0 | 0 |  |  |  |  |  | Activity (Rattus norvegicus [1]): 25% animals protected; Activity (Rattus norvegicus [3]): 25% animals protected; Toxicity [5]: 3; Activity (Rattus norvegicus [9]): 25% animals protected; Activity (Mus musculus [10]): 1; Activity (Rattus norvegicus [15]): 25% animals protected; Activity (Mus musculus [19]): 1
2 | CC1(C)C(C(=O)NNC(=O)C2C(C)(C)C2(C)C)C1(C)C |  | 0 | 0 | 0 | 0 | 0 | 0 | 0 | 0 |  | 0 | 0 |  | 0 | 0 | 0 | 0 | 0 |  |  | Activity (Rattus norvegicus [26]): 25% of the animals protected; Activity (Mus musculus [27]): 0; Toxicity [28]: 0
3 | CC1(C)C(C(=O)NCCS(=O)(=O)[O-])C1(C)C.[Na+] |  | 0 | 0 | 0 | 0 | 0 | 0 | 0 | 0 |  | 0 | 0 |  | 0 | 0 | 0 | 0 | 0 |  |  | Activity (Rattus norvegicus [29]): 25% of the animals protected; Activity (Rattus norvegicus [30]): 25% of the animals protected; Activity (Mus musculus [27]): 0; Anticonvulsant Activity (Rattus norvegicus [31]): 50% of the animals protected; Activity (Rattus norvegicus [32]): 25% of the animals protected; Activity (Rattus norvegicus [33]): 25% of the animals protected; Toxicity [28]: 0
4 | CCC(CO)NC(=O)C1C(C)(C)C1(C)C (stereo not given) |  | 0 | 0 | 0 |  | 0 | 0 | 0 | 0 | 0 | 0 | 0 | 1 | 0 | 0 | 0 | 0 |  | 4 | 0 | Anticonvulsant Activity (Rattus norvegicus [29]): 25% of the animals protected; Activity (Rattus norvegicus [30]): 25% of the animals protected; Activity (Rattus norvegicus [35]): 25% of the animals protected; Toxicity (Mus musculus [37]): 0; Activity (Rattus norvegicus [32]): 25% of the animals protected
5 | CC(CO)NC(=O)C1C(C)(C)C1(C)C (stereo not given) |  | 0 | 0 | 0 |  | 0 | 0 | 0 | 0 | 0 | 0 | 0 | 1 | 0 | 0 | 0 | 0 |  | 4 | 0 | Activity (Rattus norvegicus [38]): 25% of the animals protected; Activity (Rattus norvegicus [39]): 25% of the animals protected; Toxicity (Mus musculus [37]): 0
6 | CC1(C)C(C(=O)NCCO)C1(C)C | 1 | 0 | 0 | 0 | 0 | 0 |  | 0 | 0 | 0 | 0 | 0 | 1 | 0 | 0 | 0 |  |  | 4 | 0 | Activity (Rattus norvegicus [40]): 75% of the animals protected; Activity (Mus musculus [41]): 1; Activity (Rattus norvegicus [42]): 75% of the animals protected; Anticonvulsant Activity (Rattus norvegicus [43]): 50% of animals protected
